2 molecules from ChEMBL document CHEMBL1125520, “Improved brain delivery of AZT using a glycosyl phosphotriester prodrug” (1992) can be followed below.

Assay [1] has as its system Mus musculus. The experiment in a line: In Vivo detection in Mice plasma after oral administration of 41.63 mg/kg detected in the form of AZT phosphodiester 2 after 2 hr. Set-up: dose 41.63 mg/kg. Format: functional, organism-based.
Assay [2] concerns Mus musculus. Nature of the assay: In Vivo detection in Mice brains after oral administration of 41.63 mg/kg detected in the form of AZT 5`-P after 1 hr. Format: functional.
The subject of assay [3] is Mus musculus. Nature of the assay: In Vivo detection in Mice brains after oral administration of 41.63 mg/kg detected in the form of AZT 5`-P after 8 hr. It is filed as functional.
Assay [4] relates to Mus musculus. The experiment in a line: In Vivo detection in Mice brains after oral administration of 20 mg/kg detected in the form of AZT phosphodiester 2 after 48 hr. Format: functional.
Assay [5] concerns Mus musculus. Nature of the assay: In Vivo detection in Mice plasma after oral administration of 41.63 mg/kg detected in the form of AZT 5`-P after 8 hr. Format: functional, organism-based. Set-up: dose 41.63 mg/kg.
The subject of assay [6] is Mus musculus. The experiment in a line: In Vivo detection of total AZT in Mice plasma after oral administration of 41.63 mg/kg after 48 hr. Format: functional, organism-based. Set-up: dose 41.63 mg/kg. A digest of the protocol:
(§1)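 Male Swiss mice (18–20 g, six weeks old) given the test substance or vehicle ([…]) by gavage as a 3 mM solution (1.5 µmol/mouse). Aortic blood was collected into heparinized tubes at 0.5–48 h and centrifuged at 13000g for 10 min. Plasma was stored at -22 °C and analysed by HPLC. Three mice were used per time point, in triplicate. Values were not corrected for recovery.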

Assay [7] deals with Mus musculus. The experiment in a line: In Vivo detection in Mice plasma after oral administration of 41.63 mg/kg detected in the form of AZT 5`-P after 48 hr. Set-up: dose 41.63 mg/kg. It is filed as functional, organism-based.
In assay [8] the test system is Mus musculus. The experiment in a line: In Vivo detection in Mice brains after oral administration of 58.33 mg/kg detected in the form of AZT phosphodiester 3 after 2 hr. It is filed as functional.
The subject of assay [9] is Mus musculus. Nature of the assay: In Vivo detection of total AZT in Mice brains after oral administration of 58.33 mg/kg after 4 hr. Format: functional. Summed up: (§2)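 Male Swiss mice (18–20 g) dosed orally with a 3 mM solution in […] vehicle; decapitated at 0.5–48 h. Brains were homogenized in acetonitrile-water (3:1), centrifuged at 6000g for 40 min at 4 °C, lyophilized, redissolved in water and filtered (0.45 µm). Reversed-phase C18 column-switching HPLC with diode-array detection; standard spiking; vehicle-fed controls. Three mice per point, triplicates.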

Assay [10] deals with Mus musculus. Nature of the assay: In Vivo detection in Mice brains after oral administration of 58.33 mg/kg detected in the form of AZT after 24 hr. Format: functional.
Assay [11] relates to Mus musculus. Nature of the assay: In Vivo detection of total AZT in Mice brains after oral administration of 58.33 mg/kg after 24 hr. Format: functional. A digest of the protocol: as §2
The test system of assay [12] is Mus musculus. The experiment in a line: In Vivo detection in Mice brains after oral administration of 58.33 mg/kg detected in the form of AZT 5`-P after 1 hr. Format: functional.
In assay [13] the test system is Mus musculus. The experiment in a line: In Vivo detection in Mice plasma after oral administration of 58.33 mg/kg detected in the form of AZT phosphodiester 3 after 0.5 hr. It is filed as functional, organism-based. Set-up: dose 58.33 mg/kg. Summed up: as §1

With `Cc1cn([C@H]2C[C@H](N=[N+]=[N-])[C@@H](COP(=O)(O)OCCO[C@H]3O[C@H](CO)[C@@H](O)[C@H](O)[C@@H]3O)O2)c(=O)[nH]c1=O`, the Plasma content with Mus musculus [1] was determined as 1.6 nM ml-1; with Mus musculus [5], 5.7 nM ml-1; with Mus musculus [6] it was 17.9 nM ml-1; in the assay with Mus musculus [7], 17.9 nM ml-1. For the same molecule, the Brain content in the assay on Mus musculus [2] amounted to 79.3 nmol/g; in the assay with Mus musculus [3], 33.3 nmol/g; in the assay on Mus musculus [4] it was 2.5 nM ml-1.
Consider `CCCCCCCCCCCCCCCCOP(=O)(OCCO[C@H]1O[C@H](CO)[C@@H](O)[C@H](O)[C@@H]1O)OCC1OC(n2cc(C)c(=O)[nH]c2=O)CC1N=[N+]=[N-]` (stereo partly drawn), for which the Brain content worked out at 0 nmol/g in the assay with Mus musculus [8]; 122 nmol/g in the assay with Mus musculus [9]; 1.4 nmol/g in the assay with Mus musculus [10]; 87.9 nM ml-1 with Mus musculus [11]; 147 nmol/g in the assay on Mus musculus [12]. This molecule also showed a Plasma content in the assay with Mus musculus [13] of 0 nM ml-1.
